A short description of assay [1]: Inhibition of Escherichia coli UPPS-mediated condensation of FPP with IPP by spectrophotometric analysis. In outline:
(§1)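 Continuous spectrophotometric assay of FPP + IPP condensation by purified recombinant UPPS (EcUPPS or SaUPPS): 350 μM IPP, 35 μM FPP, 400 μM MESG to follow PPi release, 20 mM Tris·HCl pH 7.5, 0.01% v/v Triton X-100, 1 mM MgCl2.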

Assay [2] can be described thus: Inhibition of Staphylococcus aureus UPPS-mediated condensation of FPP with IPP by spectrophotometric analysis. Summed up:
as §1

The subject of assay [3] is Bacillus subtilis. In words: Antibacterial activity against Bacillus subtilis subsp. subtilis ATCC 6051 after 12 to 16 hrs by broth dilution method. In kind it is functional, organism-based. In outline: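 Microbroth dilution: 16 h LB culture diluted 50-fold, grown to OD600 ∼0.4, diluted 500-fold into LB and plated. Compound serially diluted from 0.5 mM; incubation 12–16 h at 37 °C; growth read as absorbance at 570 nm. IC50 by nonlinear regression, averaged over two independent experiments.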
On the technique in general: Dilution methods test growth across graded concentrations, often in twofold steps.

Assay [4] relates to Escherichia coli. In words: Antibacterial activity against Escherichia coli ATCC 29425 after 3 hrs by MTT assay. The assay is classed as functional, organism-based. The following applies: ATCC 29425, 3 h. In outline:
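Overnight (16 h) culture diluted 50-fold into LB, grown to OD600 ∼0.4, then diluted 500-fold and plated. Compound 2-fold serial dilutions from 0.3 mM; 3 h at 37 °C to mid-exponential phase. Viability read by MTT (2–4 h, then detergent 2 h at 23 °C in dark), absorbance 570 nm. IC50 by nonlinear regression, mean of two independent experiments.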
Background: Formazan colour is commonly taken as a measure of viable cells.

In the next assay the test system is Saccharomyces cerevisiae. In words: Toxicity in Saccharomyces cerevisiae ATCC 208352 after 36 hrs by broth dilution method. In kind it is organism-based. The following applies: ATCC 208352, 36 h. Summed up: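 Yeast growth inhibition run in YPD medium: inoculum prepared by 50-fold dilution, growth to OD600 ∼0.4, then 500-fold dilution. Compound serially diluted from 0.5 mM; plates held 36 h at 37 °C; absorbance at 570 nm. IC50 by nonlinear regression, mean of two independent experiments.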

The test system of assay [5] is Bacillus anthracis. In words: Antibacterial activity against Bacillus anthracis Sterne after 16 hrs by microbroth dilution method. In kind it is functional.
The test system of a further assay is Staphylococcus aureus. In words: Antibacterial activity against methicillin-resistant Staphylococcus aureus USA300 after 16 hrs by microbroth dilution method. Conditions: USA300, 16 h. The assay is classed as functional. In outline: (§2)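 Stationary-phase cultures grown in brain–heart infusion medium at 37 °C, adjusted to OD600 0.016 in BHI, then plated. 2-fold dilutions from 0.25 to 64 μg mL–1 with DMSO as vehicle control. Kanamycin (1–32 μg mL–1) was the control for L. monocytogenes and gentamycin (1–64 μg mL–1) for S. aureus and E. faecalis. Incubated covered at 37 °C for 16 h with shaking. MIC was the concentration giving at least 99% growth suppression by turbidity.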

Assay [6] concerns Enterococcus faecalis. The experiment in a line: Antibacterial activity against vancomycin-resistant Enterococcus faecalis U503 after 16 hrs by microbroth dilution method. The assay is classed as functional. Conditions: U503, 16 h. In outline:
as §2

A further assay deals with Listeria monocytogenes. In words: Antibacterial activity against Listeria monocytogenes 4b F2365 after 16 hrs by microbroth dilution method. The assay is classed as functional. Conditions: 4b F2365, 16 h. Summed up:
as §2

A further assay concerns Pseudomonas putida. In words: Antibacterial activity against Pseudomonas putida after 16 hrs by microbroth dilution method. In kind it is functional. In outline:
(§3)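 Stationary-phase cultures grown in LB broth at 37 °C, adjusted to OD600 0.016 in LB, then added to 96-well plates. 2-fold dilutions from 0.25 to 64 μg mL–1, with kanamycin (1–32 μg mL–1) and DMSO as controls. Incubated covered at 37 °C for 16 h with shaking. MIC taken as the lowest concentration suppressing at least 99% of growth, judged by turbidity.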

Assay [7] has as its system Escherichia coli. The experiment in a line: Antibacterial activity against Escherichia coli MC4100 after 16 hrs by microbroth dilution method. The assay is classed as functional. The following applies: MC4100, 16 h. Summed up: as §3
Assay [8] deals with Enterococcus faecalis. In words: Antibacterial activity against vancomycin-resistant Enterococcus faecalis U503 after 16 hrs by microbroth dilution method in presence of vancomycin. The assay is classed as functional. Conditions: U503, 16 h.
For assay [9], the system named is Bacillus anthracis. The experiment in a line: Antibacterial activity against Bacillus anthracis Sterne after 16 hrs by microbroth dilution method in presence of ampicillin. In kind it is functional.
The test system of assay [10] is Bacillus subtilis. In words: Antibacterial activity against Bacillus subtilis 168 after 16 hrs by microbroth dilution method. The assay is classed as functional. Conditions: subsp. subtilis str. 168, 16 h. Summed up:
as §3

Broadly, the IC50 is the concentration at which inhibition is half-maximal. What is called MIC is the smallest concentration in the dilution series that meets the test's criterion for growth inhibition.

In brackets after ≈: the same amount, converted by molar mass.

`CCOc1cc(/C=C2\SC(=S)N(c3ccc(F)cc3)C2=O)ccc1O`: the IC50 was 41 µM in [1]; 150 µM in assay [2]; above 200 µM in the assay on Bacillus subtilis [3]; above 200 µM with Escherichia coli [4]; above 200 µM in the assay on Saccharomyces cerevisiae.
With `O=C1/C(=C\c2cccc(O)c2O)SC(=S)N1Cc1ccco1`, the IC50 in assay [1] was above 100 µM; in assay [2] it was 5.3 µM; in the assay on Bacillus subtilis [3] it was above 200 µM; in the assay with Escherichia coli [4] it was above 200 µM; in the assay with Saccharomyces cerevisiae it was above 200 µM.
For `Cc1cc(Cl)ccc1-c1ccc(/C=C2\SC(=S)N(CC(=O)O)C2=O)o1`, the IC50 is 260 µM in assay [1], 2.9 µM in the assay with Bacillus subtilis [3], above 200 µM in the assay with Escherichia coli [4] and above 200 µM with Saccharomyces cerevisiae. In addition, the MIC against Bacillus anthracis [5] was 1 µg/mL (≈ 2.54 µM); in the assay on Staphylococcus aureus it was 8 µg/mL (≈ 20.3 µM); against Enterococcus faecalis [6], 1 µg/mL (≈ 2.54 µM); in the assay with Listeria monocytogenes it was 4 µg/mL (≈ 10.2 µM); in the assay on Pseudomonas putida, above 64 µg/mL; against Escherichia coli [7] it was above 64 µg/mL. Further, the MIC in the assay with Enterococcus faecalis [8] was 1.78 µg/mL; in the assay on Bacillus anthracis [9], 1.24 µg/mL.
On to `O=C(O)CCN1C(=O)/C(=C/c2ccc(-c3ccc(Cl)cc3Cl)o2)SC1=S`, for which the IC50 in [1] is 2.1 µM; in assay [2], 2.4 µM; in the assay with Bacillus subtilis [3], 0.43 µM; in the assay on Escherichia coli [4] it was above 200 µM; with Saccharomyces cerevisiae it was 180 µM. Besides, the MIC against Bacillus subtilis [10] was 0.125 µg/mL (≈ 0.292 µM); in the assay with Bacillus anthracis [5], 0.25 µg/mL (≈ 0.584 µM); with Staphylococcus aureus, 4 µg/mL (≈ 9.34 µM); in the assay with Enterococcus faecalis [6], 4 µg/mL (≈ 9.34 µM); in the assay with Listeria monocytogenes, 0.125 µg/mL (≈ 0.292 µM); in the assay with Pseudomonas putida it was above 64 µg/mL. In addition, the MIC in the assay with Escherichia coli [7] was above 64 µg/mL.
Turning to `Cc1ccc(-c2ccc(/C=C3\SC(=S)N(CCCC(=O)O)C3=O)o2)c([N+](=O)[O-])c1`, the IC50 in assay [1] is above 100 µM; in assay [2], 5.7 µM; with Bacillus subtilis [3], 3.2 µM; in the assay with Escherichia coli [4], above 200 µM; in the assay with Saccharomyces cerevisiae, above 200 µM.
On to `O=C(O)CCCCCN1C(=O)/C(=C/c2ccc(-c3cc(Cl)ccc3Cl)o2)SC1=S`, for which the IC50 in [1] was above 100 µM; in assay [2], 3.8 µM; in the assay on Bacillus subtilis [3], 5.6 µM; in the assay with Escherichia coli [4], above 200 µM; in the assay on Saccharomyces cerevisiae it was above 200 µM.
Turning to `CN1C(=O)/C(=C/c2ccc(-c3cc(Cl)ccc3Cl)o2)SC1=S`, the IC50 (in assay [1]; in [2]; with Bacillus subtilis [3]; in the assay with Escherichia coli [4]; in the assay with Saccharomyces cerevisiae) was above 200 µM each time.
In the case of `O=C(O)c1ccc(N2C(=O)/C(=C/c3ccc(Br)cc3)SC2=S)cc1`, the IC50 in assay [1] was above 200 µM; in assay [2], 170 µM; in the assay on Bacillus subtilis [3], above 200 µM; in the assay on Escherichia coli [4], above 200 µM; in the assay with Saccharomyces cerevisiae it was above 200 µM.
For `CC(=O)c1ccc(-c2ccc(/C=C3\SC(=S)N(c4ccccc4)C3=O)o2)cc1`, the IC50 in assay [1] is 85 µM; in [2] it was 32 µM; in the assay with Bacillus subtilis [3] it was above 200 µM; in the assay with Escherichia coli [4] it was above 200 µM; in the assay on Saccharomyces cerevisiae it was above 200 µM.
Regarding `CCOc1cc(/C=C2\SC(=S)N(c3cccc(F)c3)C2=O)ccc1OC(=O)c1cccs1`, the IC50 (in assay [1]; in assay [2]; in the assay on Bacillus subtilis [3]; in the assay on Escherichia coli [4]; with Saccharomyces cerevisiae) was above 200 µM throughout.
Consider `CC1=CC(=O)/C(=C\N2C(=O)/C(=C/c3cccc(O)c3)SC2=S)C(=O)O1`, for which the IC50 in [1] is above 100 µM; in [2], above 100 µM; with Bacillus subtilis [3], above 200 µM; in the assay on Escherichia coli [4], above 200 µM; in the assay with Saccharomyces cerevisiae, above 200 µM.
With `COc1cccc(/C=C2\SC(=S)N(Cc3ccco3)C2=O)c1OC`, the IC50 in [1] was above 100 µM; in [2] it was above 100 µM; in the assay with Bacillus subtilis [3], above 200 µM; with Escherichia coli [4], above 200 µM; with Saccharomyces cerevisiae, above 200 µM.
As to `O=C1/C(=C/c2ccc(Cl)cc2Cl)SC(=S)N1Cc1ccco1`, the IC50 in assay [1] was above 100 µM; in assay [2], above 100 µM; in the assay with Bacillus subtilis [3], above 200 µM; with Escherichia coli [4], above 200 µM; with Saccharomyces cerevisiae, above 200 µM.
Consider `CCN1C(=O)/C(=C/c2ccc(OCC(=O)O)cc2)SC1=S`, for which the IC50 in [1] is above 100 µM; in assay [2], above 100 µM; in the assay on Bacillus subtilis [3], above 200 µM; with Escherichia coli [4] it was above 200 µM; in the assay with Saccharomyces cerevisiae, above 200 µM.
As for `CN(C)c1ccc(/C=C2\SC(=S)N(Cc3ccco3)C2=O)cc1`, the IC50 was above 100 µM in assay [1]; above 100 µM in assay [2]; above 200 µM in the assay on Bacillus subtilis [3]; above 200 µM in the assay with Escherichia coli [4]; above 200 µM in the assay on Saccharomyces cerevisiae.
Turning to `CCOc1cccc(/C=C2\SC(=S)N(Cc3ccco3)C2=O)c1O`, the IC50 in assay [1] was above 100 µM; in assay [2], above 100 µM; in the assay on Bacillus subtilis [3], above 200 µM; in the assay on Escherichia coli [4], above 200 µM; in the assay on Saccharomyces cerevisiae, above 200 µM.
On to `CCN1C(=O)/C(=C/c2ccc(OC)cc2)SC1=S`, for which the IC50 is above 100 µM in [1]; above 100 µM in [2]; above 200 µM in the assay with Bacillus subtilis [3]; above 200 µM with Escherichia coli [4]; above 200 µM in the assay with Saccharomyces cerevisiae.
